ChEMBL document CHEMBL1821682, “Synthesis of new 2'-deoxy-2'-fluoro-4'-azido nucleoside analogues as potent anti-HIV agents” (Eur J Med Chem, 2011)

Assays:
[1] = test system: HEK-293T; assay: Cytotoxicity activity against human 293T by CellTiter-Glo luminescent cell viability assay; type: cell-based
In short: (§1)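 CellTiter-Glo luminescent viability assay quantifying ATP in metabolically active cells; PBMC were PHA-activated. Highest concentration tested 140 μM. IC50 = concentration inhibiting cell growth by 50%, averaged from at least three separate experiments.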

[2] = Cytotoxicity activity against human TZM-bl by CellTiter-Glo luminescent cell viability assay; type: cell-based
In short: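 Viable TZM-bl cells (HeLa-derived) quantified by luminescent ATP read-out after exposure to compound, tested up to a top concentration of 140 μM. IC50 taken as the concentration that inhibits cell growth by 50%, averaged from at least three separate experiments.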

[3] = test system: Human immunodeficiency virus 1; assay: (§2) Antiviral activity against NRTI-resistant Human immunodeficiency virus 1 10076-4 harboring reverse transcriptase M41L, T215Y and M184V mutant infected in human TZM-bl cells assessed as reduction in relative luminescence units after 48 hrs by luciferase reporter gene assay; type: functional, organism-based; details: Human immunodeficiency virus 1, 10076-4, TZM-bl
In short: (§3)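 Panel of eleven NRTI-resistant strains from the NIH Reagent Program plus wild-type NL4-3; highest concentration tested 40,000 nM. EC50 = concentration inhibiting HIV by 50%, averaged from at least two separate experiments.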

[4] = test system: Human immunodeficiency virus 1; assay: as §2, with “4755-5” for “10076-4”, “D67N, L210W, T215Y, M184V, T69D, E44D” for “T215Y”, “V118I” for “M184V”; type: functional, organism-based; details: Human immunodeficiency virus 1, 4755-5, TZM-bl; in short: as §3
[5] = test system: HepG2; assay: Cytotoxicity activity against human HepG2 by CellTiter-Glo luminescent cell viability assay; type: cell-based; in short: as §1
[6] = test system: Human immunodeficiency virus 1; assay: Antiviral activity against NRTI-resistant Human immunodeficiency virus 1 7303-3 harboring reverse transcriptase M41L, D67N, L210W, T215Y, T69D, E44D and V118I mutant infected in human TZM-bl cells assessed as reduction in relative luminescence units after 48 hrs by luciferase reporter gene assay; type: functional, organism-based; details: Human immunodeficiency virus 1, 7303-3, TZM-bl; in short: as §3
[7] = test system: Human immunodeficiency virus 1; assay: Antiviral activity against Human immunodeficiency virus 1 NL4-3 harboring reverse transcriptase K101E mutant infected in human TZM-bl cells assessed as reduction in relative luminescence units after 48 hrs by luciferase reporter gene assay; type: functional, organism-based; details: Human immunodeficiency virus 1, NL4-3, TZM-bl
[8] = test system: Human immunodeficiency virus 1; assay: Antiviral activity against NRTI-resistant Human immunodeficiency virus 1 56252-1 harboring reverse transcriptase K70R, V75I, F77L, F116Y, Q151M and K65R mutant infected in human TZM-bl cells assessed as reduction in relative luminescence units after 48 hrs by luciferase reporter gene assay; type: functional, organism-based; details: Human immunodeficiency virus 1, 56252-1, TZM-bl; in short: as §3
[9] = Cytotoxicity activity against human ACH2 by CellTiter-Glo luminescent cell viability assay; details: ACH-2; in short: as §1
[10] = test system: Human immunodeficiency virus 1; assay: Antiviral activity against Human immunodeficiency virus 1 NL4-3 infected in human TZM-bl cells assessed as reduction in relative luminescence units after 48 hrs by luciferase reporter gene assay; type: functional, organism-based; details: Human immunodeficiency virus 1, NL4-3, TZM-bl
[11] = test system: Human immunodeficiency virus 1; assay: Antiviral activity against NRTI-resistant Human immunodeficiency virus 1 29129-2 harboring reverse transcriptase M41L, D67N, L210W, T215Y and M184V mutant infected in human TZM-bl cells assessed as reduction in relative luminescence units after 48 hrs by luciferase reporter gene assay; type: functional, organism-based; details: Human immunodeficiency virus 1, 29129-2, TZM-bl; in short: as §3
[12] = test system: Human immunodeficiency virus 1; assay: Antiviral activity against NRTI-resistant Human immunodeficiency virus 1 35764-2 harboring reverse transcriptase V75I, F77L, F116Y and Q151M mutant infected in human TZM-bl cells assessed as reduction in relative luminescence units after 48 hrs by luciferase reporter gene assay; type: functional, organism-based; details: Human immunodeficiency virus 1, 35764-2, TZM-bl; in short: as §3
[13] = test system: MT4; assay: Cytotoxicity activity against human MT4 by CellTiter-Glo luminescent cell viability assay; type: cell-based; in short: as §1
[14] = test system: Human immunodeficiency virus 1; assay: Antiviral activity against NRTI-resistant Human immunodeficiency virus 1 7324-1 harboring reverse transcriptase M41L, D67N, K70R, T215F, K219E and T69N mutant infected in human TZM-bl cells assessed as reduction in relative luminescence units after 48 hrs by luciferase reporter gene assay; type: functional, organism-based; details: Human immunodeficiency virus 1, 7324-1, TZM-bl; in short: as §3
[15] = test system: Human immunodeficiency virus 1; assay: Antiviral activity against vesicular stomatitis virus G-pseudotyped Human immunodeficiency virus 1 NL4-3 infected in human MT2 cells assessed as inhibition of viral replication after 48 hrs by luciferase activity reporter gene assay; type: functional, organism-based
In short: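 Pseudovirus made by Ca3(PO4)2 co-transfection of 293 cells with env-deficient pNL4-3.luc.R−E− and VSV-G plasmid; supernatant harvested 48 h, 0.45 μm filtered. MT-2 cells (1.2×10⁵/well) pre-incubated with compound 15 min, then infected; solvent-only control. After 48 h cells lysed and luciferase measured; EC50 from dose-dependent inhibition, averaged from at least two experiments.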

[16] = test system: Human immunodeficiency virus 1; assay: Antiviral activity against NRTI-resistant Human immunodeficiency virus 1 1617-1 harboring reverse transcriptase K70G, M184V, T69K, V75I, F77L, F116Y and Q151M mutant infected in human TZM-bl cells assessed as reduction in relative luminescence units after 48 hrs by luciferase reporter gene assay; type: functional, organism-based; details: Human immunodeficiency virus 1, 1617-1, TZM-bl; in short: as §3
[17] = test system: Human immunodeficiency virus 1; assay: Antiviral activity against NNRTI-resistant Human immunodeficiency virus 1 RTMDR infected in human TZM-bl cells assessed as reduction in relative luminescence units after 48 hrs by luciferase reporter gene assay; type: functional, organism-based
[18] = test system: PBMC; assay: Cytotoxicity activity against human PBMC by CellTiter-Glo luminescent cell viability assay; type: cell-based; in short: as §1
[19] = test system: Human immunodeficiency virus 1; assay: Antiviral activity against NRTI-resistant Human immunodeficiency virus 1 7295-1 harboring reverse transcriptase D67N, K70R, T215F, K219Q, M184V and T69N mutant infected in human TZM-bl cells assessed as reduction in relative luminescence units after 48 hrs by luciferase reporter gene assay; type: functional, organism-based; details: Human immunodeficiency virus 1, 7295-1, TZM-bl; in short: as §3
[20] = test system: Human immunodeficiency virus 1; assay: Antiviral activity against […] infected in human TZM-bl cells assessed as reduction in relative luminescence units after 48 hrs by luciferase reporter gene assay; type: functional, organism-based; details: Human immunodeficiency virus 1, NL4-3, TZM-bl; in short: as §3
[21] = test system: Human immunodeficiency virus 1; assay: Antiviral activity against NRTI-resistant Human immunodeficiency virus 1 7324-4 harboring reverse transcriptase M41L, K70R, T215F and K219E mutant infected in human TZM-bl cells assessed as reduction in relative luminescence units after 48 hrs by luciferase reporter gene assay; type: functional, organism-based; details: Human immunodeficiency virus 1, 7324-4, TZM-bl; in short: as §3
[22] = test system: Human immunodeficiency virus 1; assay: Antiviral activity against NRTI-resistant Human immunodeficiency virus 1 6463-13 harboring reverse transcriptase M41L, D67N, L210W, T215Y, M184V and V118I mutant infected in human TZM-bl cells assessed as reduction in relative luminescence units after 48 hrs by luciferase reporter gene assay; type: functional, organism-based; details: Human immunodeficiency virus 1, 6463-13, TZM-bl; in short: as §3

Compound: [N-]=[N+]=N[C@]1(CO)O[C@@H](n2ccc(N)nc2=O)[C@@H](F)[C@@H]1O
- IC50 [1]: > 140000 nM
- IC50 [2]: > 140000 nM
- EC50 [3]: > 40000 nM
- EC50 [4]: > 40000 nM
- IC50 [5]: > 140000 nM
- EC50 [6]: 0.56 nM
- EC50 [7]: 0.15 nM
- EC50 [8]: 0.525 nM
- IC50 [9]: 110 nM
- EC50 [10]: 0.086 nM
- EC50 [11]: > 40000 nM
- EC50 [12]: 0.42 nM
- IC50 [13]: 120 nM
- EC50 [14]: 0.595 nM
- EC50 ([15]; mt2): 0.13 nM
- EC50 [16]: 32.2 nM
- EC50 [17]: 0.11 nM
- IC50 [18]: 150 nM
- EC50 [19]: > 40000 nM
- EC50 [20]: 0.318 nM
- EC50 [21]: 0.735 nM
- EC50 [22]: > 40000 nM

Compound: [N-]=[N+]=N[C@]1(CO)O[C@@H](n2ccc(N)nc2=O)[C@@H](F)[C@@H]1O [RO-0622]
- EC50 ([15]; mt2): 0.3 nM

Compound: Cc1cn([C@H]2C[C@H](N=[N+]=[N-])[C@@H](CO)O2)c(=O)[nH]c1=O [ZIDOVUDINE]
- EC50 ([15]; Human immunodeficiency virus 1, NL4-3, MT2, 48 h): 47 nM
